Measurements from publication PMC6939458 (Cancer cell, 2019).
Values joined by “and” are separate entries in the source; they are usually repeats but may differ in a detail not shown here. Identical values can stand only once.

Key:
MYC [1] = biological target: T1, MYC (Homo sapiens, UniProt P01106); test: STD NMR, MYC; assay type: binding; conditions: 975 phosphate analog 100 μM, G5 200 μM
Procedure, shortened: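 Buffer: 50 mM HEPES, 500 mM NaCl, 10 mM β-mercaptoethanol, 5% glycerol, 30 mM imidazole. Ligand spectra recorded with and without each protein individually.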
Target sequence in this assay (P01106 368-454): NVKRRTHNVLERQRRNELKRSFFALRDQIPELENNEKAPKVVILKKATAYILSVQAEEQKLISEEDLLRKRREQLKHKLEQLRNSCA

HIF-1α = HIF-1α (Homo sapiens, UniProt Q16665); test: Biotinylated compound pull down, HIF-1α; assay type: binding; conditions: cell lysates
Sequence of HIF-1α (Q16665 whole entry): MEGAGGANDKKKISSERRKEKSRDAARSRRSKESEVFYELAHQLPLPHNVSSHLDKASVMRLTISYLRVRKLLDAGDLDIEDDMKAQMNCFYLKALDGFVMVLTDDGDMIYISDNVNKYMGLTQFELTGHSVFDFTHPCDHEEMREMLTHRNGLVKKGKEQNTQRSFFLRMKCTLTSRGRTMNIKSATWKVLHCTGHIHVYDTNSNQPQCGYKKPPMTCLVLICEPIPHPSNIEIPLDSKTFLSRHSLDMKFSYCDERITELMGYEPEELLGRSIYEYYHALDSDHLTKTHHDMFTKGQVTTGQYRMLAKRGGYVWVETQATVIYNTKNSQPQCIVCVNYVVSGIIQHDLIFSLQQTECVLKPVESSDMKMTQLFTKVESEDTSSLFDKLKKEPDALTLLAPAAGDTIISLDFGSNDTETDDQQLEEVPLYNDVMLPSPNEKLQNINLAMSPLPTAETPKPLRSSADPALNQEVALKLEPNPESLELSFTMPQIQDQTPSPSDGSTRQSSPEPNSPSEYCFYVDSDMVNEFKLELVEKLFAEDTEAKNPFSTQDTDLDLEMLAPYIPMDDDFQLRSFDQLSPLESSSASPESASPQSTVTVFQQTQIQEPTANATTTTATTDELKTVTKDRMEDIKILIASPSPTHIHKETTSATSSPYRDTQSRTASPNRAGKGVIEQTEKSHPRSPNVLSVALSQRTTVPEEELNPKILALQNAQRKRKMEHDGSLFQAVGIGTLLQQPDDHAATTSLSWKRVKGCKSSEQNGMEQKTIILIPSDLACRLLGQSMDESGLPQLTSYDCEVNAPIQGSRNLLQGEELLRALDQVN
Procedure, shortened: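 A biotin-conjugated test compound was used as bait. Nuclear complexes came from exponentially growing PC3 and P493–6 cells, extracted with a nuclear complex co-IP kit. The pull-down ran in low co-IP buffer with NaCl added to a final 150 mM.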

MYC [2] = biological target: T1, MYC; test: Biotinylated compound pull down, MYC; assay type: binding; conditions: for competition of MYC binding to Biotin-361: PC3 cell lysate, excess competitor
Procedure, shortened: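 Nuclear extract from PC3 cells prepared with a nuclear co-IP kit in low co-IP buffer at 150 mM NaCl final. Extract pre-cleared on streptavidin beads 1 hr at 4 °C. About 100 μg extract incubated overnight at 4 °C on a rotator with 1 to 10 μM biotinylated test compound, 10 μM D-biotin or DMSO. Recombinant MYC (0.5 μg) run the same way in buffer with 1% BSA, without pre-clearing. Bound MYC detected by Western blot. For competition, lysate pre-treated with competitor before biotin probe (5 μM).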
Target sequence in this assay (P01106 16-454): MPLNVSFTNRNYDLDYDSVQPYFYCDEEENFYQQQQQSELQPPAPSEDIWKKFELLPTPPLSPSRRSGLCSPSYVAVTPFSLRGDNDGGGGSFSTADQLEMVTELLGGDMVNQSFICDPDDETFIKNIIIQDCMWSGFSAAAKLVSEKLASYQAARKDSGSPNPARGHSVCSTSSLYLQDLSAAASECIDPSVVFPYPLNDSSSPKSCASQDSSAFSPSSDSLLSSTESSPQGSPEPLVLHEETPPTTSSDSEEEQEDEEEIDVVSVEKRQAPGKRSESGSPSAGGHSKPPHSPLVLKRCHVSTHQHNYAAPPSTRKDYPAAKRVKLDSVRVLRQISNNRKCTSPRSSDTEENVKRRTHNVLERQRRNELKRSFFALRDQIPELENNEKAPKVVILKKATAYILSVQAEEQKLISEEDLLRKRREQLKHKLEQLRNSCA

[3] = tested on: Lewis Lung Carcinoma (LLC1); test: LLC1 allograft lung cancer mouse model; assay type: in vivo; conditions: 100 mg/kg/day
Procedure, shortened: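 LLC1 cells (1 × 10⁶) in PBS:matrigel 1:1 were injected subcutaneously into the flanks of female C57BL/6 mice, aged 6–8 weeks. Mice were randomised 3 days after inoculation and given test compound i.p. as 50 mg/kg twice daily (100 mg/kg/day). Tumour growth and body weight were followed, n = 7 mice/group, mean ± SEM.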

GSK3β-mediated MYC pT58 = GSK3β-mediated MYC pT58 (Homo sapiens, UniProt P01106); test: In vitro kinase assay; assay type: biochemical; conditions: 6 μM
Sequence of GSK3β-mediated MYC pT58 (P01106 16-454): as above
Procedure, shortened: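 Phosphorylation reactions were run in kinase buffer (25 mM Tris-HCl pH 7.5, 5 mM β-glycerophosphate, 2 mM DTT, 0.1 mM sodium vanadate, 10 mM MgCl₂) at room temperature for 2 hr in total.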

MYC [4] = biological target: T1, MYC; test: Cellular thermal shift assay; assay type: cell-based; conditions: PC3 cells
Procedure, shortened: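 PC3 cells (70–80% confluent; also PC3 stably expressing Flag-MYCT58A, puromycin 1.5 μg/ml selected) treated with test compound or DMSO for 30 min. Cells washed, resuspended in PBS with protease/phosphatase inhibitors plus the same compound dose, split into 7–10 aliquots (~1 million cells each), heated 2 min at graded temperatures, then 3 min room temperature. Lysates boiled 5 min at 90 °C; MYC quantified by Western blot densitometry to build melt curves.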
Target sequence in this assay (P01106 16-454): as above

MYC [5] = test: Western blot of MYC protein level, stability and phosphorylation in cells; assay type: cell-based, human; conditions: 8 μM
Procedure, shortened: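 PC3 cells, or PC3 stably expressing Flag-MYC, Flag-MYCT58A or Flag-MYCS62A (lentiviral, 1.5 μg/ml puromycin selection), were used. For stability, cells were pretreated 3 hr with compound or DMSO, then given cycloheximide and harvested at time points. MYC, pT58, pS62, GSK3β and pGSK3β S9 were detected by western blot over a time course. Band intensities were densitometrically quantified.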

[6] = Pharmacokinetics of 975 in CD-1 mice; conditions: male, CD-1, mouse, in vivo, po
[7] = tested on: MYC transcriptional activity (E-box-luciferase); test: E-box luciferase reporter assay in vitro; assay type: cell-based
Procedure, shortened: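 MycCaP cells stably carrying either MYC E-box-luciferase reporter or control mCherry-P2A-luciferase vector plated 10000 cells/well. Serial dilution of test compound added the next day; luminescence read by Steady-Glo after 4 hr treatment.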

[8] = 14-day toxicology in mice; assay type: in vivo, mouse; conditions: 100 mg/kg daily for 14 days, analyzed one week later
[9] = Maximum tolerated dose / acute toxicity in mice; assay type: in vivo; conditions: p.o., single dose at 50, 100, 250, 500 or 1000 mg/kg
MYC353–439 = MYC353–439 (Homo sapiens, UniProt P01106); test: Fluorescence polarization competition assay against 10074-G5; assay type: binding
Sequence of MYC353–439 (P01106 368-454): as the sequence (P01106 368-454) above

[10] = tested on: MYC-dependent cancer cells; test: Cell viability, MYC-dependent cancer cells; assay type: cell-based; conditions: prostate cancer cells versus PC12, 5 days
Procedure, shortened: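 Cells were seeded at 1000 to 5000 per well in 96-well plates, depending on cell type. Viable cells were counted, or MTS absorbance was read at 490 nm, 2 to 7 days after treatment. MycCaP, PC3, LNCaP and P493–6 were grown in RPMI1640, SK-N-BE(2) in F12 and MV411 in IMDM, each with 10% heat-inactivated FBS and 1% penicillin-streptomycin.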

MV-411 AML xenografts = test: MV-411 AML xenograft; assay type: in vivo, mouse
Procedure, shortened: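 Immunodeficient mice were inoculated with 5×10⁶ MV-411 cells in PBS:matrigel 1:1. They were randomised by tumour volume at ~200 to 500 mm³ and dosed with vehicle, test compound, or test compound plus Ara-C, 5 days a week for 3 weeks. Calipers were read twice weekly and volume was taken as (length × width × width)/2. Body weight was monitored, n = 4 mice/group, mean ± SEM.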

MycCaP tumor allografts = test: MycCaP allograft/xenograft mouse model; assay type: in vivo
Procedure, shortened: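 Male FVB (allograft) or NSG (xenograft) mice, 6–8 weeks, ~25 g, acclimated >4 days. Injected s.c. in flanks with 1 × 10⁶ MycCaP E-box-luciferase cells in 100 μl Matrigel. Tumors followed by caliper ((length × width × width)/2) and by bioluminescent imaging after i.p. substrate injection. Body weight recorded. Tumor tissue assessed by H&E and immunofluorescence for Ki67, MYC pT58 and PD-L1.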

MAX(S) = MAX(S) (Homo sapiens, UniProt P61244-2 1-151); test: EMSA
[11] = MycCaP allograft, 100 mg/kg/day i.p. for 14 days

Q: With O=P(O)(O)OCOc1ccc(-c2cc(C(F)(F)F)n[nH]2)c(O)c1-c1ccc(Cl)c(C(F)(F)F)c1 [975 phosphate analog, ((4’-chloro-6-hydroxy-3’-(trifluoromethyl)-5-(3-(trifluoromethyl)-1H-pyrazol-5-yl)-[1,1’-biphenyl]-2-yl)oxy)methyl dihydrogen phosphate] as the molecule, how does the “binding to MYC by STD NMR” value (MYC [1]) read?
A: bound to MYC

Q: For Cn1nc(C(F)(F)F)cc1-c1ccc(OCCCNC(=O)CCOCCOCCOCCOCCOCCOCCNC(=O)CCCC[C@@H]2SCC3NC(=O)NC32)c(-c2cc(C(F)(F)F)cc(C(F)(F)F)c2)c1O (stereo partly drawn) [Biotin-361, N-(3-((6-hydroxy-5-(1-methyl-3-(trifluoromethyl)-1H-pyrazol-5-yl)-3’,5’-bis(trifluoromethyl)-[1,1’-biphenyl]-2-yl)oxy)propyl)-1-(5-((4S)-2-oxohexahydro-1H-thieno[3,4-d]imidazol-4-yl)pentanamido)-3,6,9,12,15,18-hexaoxahenicosan-21-amide], which “pull down of HIF-1α” value (HIF-1α) is on record?
A: not MAX or another bHLH protein HIF-1α

Q: What about the “pull down of recombinant MYC and endogenous MYC” value (MYC [2]; cell lysates) of the same molecule?
A: pulled down

Q: With Cn1nc(C(F)(F)F)cc1-c1ccc(OCCNC(=O)CCOCCOCCOCCOCCNC(=O)CCCC[C@@H]2SCC3NC(=O)NC32)c(-c2cc(C(F)(F)F)cc(C(F)(F)F)c2)c1O (stereo partly drawn) [Biotin-975, N-(2-((6-hydroxy-5-(1-methyl-3-(trifluoromethyl)-1H-pyrazol-5-yl)-3’,5’-bis(trifluoromethyl)-[1,1’-biphenyl]-2-yl)oxy)ethyl)-1-(5-((4S)-2-oxohexahydro-1H-thieno[3,4-d]imidazol-4-yl)pentanamido)-3,6,9,12-tetraoxapentadecan-15-amide] as the molecule, how does the “pull down of MYC protein” value (MYC [2]; 10 μM, PC3 cells) read?
A: pulled down MYC protein

Q: For Cn1nc(C(F)(F)F)cc1-c1ccc(OCc2ccc(Cl)cc2)c(-c2ccc(Cl)c(C(F)(F)F)c2)c1O [Compound 975, 4’-chloro-6-((4-chlorobenzyl)oxy)-3-(1-methyl-3-(trifluoromethyl)-1H-pyrazol-5-yl)-3’-(trifluoromethyl)-[1,1’-biphenyl]-2-ol], which body weight [3] is on record?
A: no changes in body weight

Q: And the tumor growth [3]?
A: inhibited tumor growth

Q: And the “pT58 levels in in vitro kinase assay” value (GSK3β-mediated MYC pT58)?
A: directly increased GSK3β-mediated MYC pT58

Q: And the “MYC target engagement by CETSA” value (MYC [4]; 8 μM)?
A: confirmed MYC target engagement

Q: What about the “MYC degradation and phosphorylation on T58” value (MYC [5]) of the same molecule?
A: enhanced MYC degradation and phosphorylation on T58

Q: And the Cmax ([6]; 100 mg/kg)?
A: 41500 ng/mL and 74 µM

Q: And the half-life ([6]; 100 mg/kg)?
A: 7 h

Q: What about the Cmax ([6]; 250 mg/kg) of the same molecule?
A: 54000 ng/mL and 96 µM

Q: What about the half-life ([6]; 250 mg/kg) of the same molecule?
A: 12 h

Q: What about the “E-box-luciferase versus CMV-luciferase activity in vitro” value [7] of the same molecule?
A: selectively suppressed E-box-luciferase activity

Q: What about the “gross and histological analysis of organs” value [8] of the same molecule?
A: no obvious pathologic abnormalities

Q: And the “hematology, blood chemistry, kidney and liver function” value [8]?
A: normal complete blood count and differential, normal blood chemistry, and normal kidney and liver function

Q: And the “well tolerated single dose, acute toxicity” value [9]?
A: up to 1000 mg/kg

Q: And the Kd (MYC353–439)?
A: 2500 nM

Q: What about the cell viability [10] of the same molecule?
A: inhibited cell viability in a MYC-dependent manner

Q: What about the “efficacy as a single agent” value (MV-411 AML xenografts; 50 mg/kg/day, 5 days a week) of the same molecule?
A: reduced efficacy as a single agent

Q: And the “body weight, combination with Ara-C” value (MV-411 AML xenografts; 975 50 mg/kg/day, Ara-C 20 mg/kg/day)?
A: no obvious impact on mouse body weight

Q: And the “tumor growth, combination with Ara-C” value (MV-411 AML xenografts; 975 50 mg/kg/day, Ara-C 20 mg/kg/day, 5 days a week)?
A: synergized with Ara-C

Q: What about the “tumor inhibition, FVB versus NSG mice” value (MycCaP tumor allografts; 50 mg/kg twice daily, 3 days) of the same molecule?
A: more strongly than in immunodeficient NSG mice

Q: And the “pT58 and PD-L1 levels in tumor tissue” value (MycCaP tumor allografts; 100 mg/kg/day i.p. for 14 days)?
A: increased pT58 and PD-L1 levels

Q: And the “tumor growth, 975 alone” value (MycCaP tumor allografts; 100 mg/kg/day, 2 days on/2 days off)?
A: slowed tumor growth

Q: What about the “tumor infiltration of immune cells” value (MycCaP tumor allografts; CD3+ T cells, B220+ B cells, NKp46+ NK cells, 100 mg/kg/day for 14 days) of the same molecule?
A: enhanced tumor infiltration of CD3+ T cells

Q: What about the survival (MycCaP tumor allografts; [11]) of the same molecule?
A: increased survival

Q: What about the tumor growth (MycCaP tumor allografts; [11]) of the same molecule?
A: significantly inhibited tumor growth

Q: With O=[N+]([O-])c1ccc(Nc2ccccc2-c2ccccc2)c2nonc12 [Compound G5, reference compound] as the molecule, how does the “thermal stability of MYC protein (CETSA)” value (MYC [4]; 30 min, 361 4–10 μM, G5 15–60 μM, 360 6 μM) read?
A: significant thermal destabilization

Q: And the “competition of MYC binding to Biotin-361” value (MYC [2])?
A: competed

Q: What about the “binding to MYC by STD NMR” value (MYC [1]) of the same molecule?
A: confirmed interaction

Q: Which “competition of MYC binding to Biotin-361” value (MYC [2]) does the source give for Cn1nc(C(F)(F)F)cc1-c1ccc(OCOP(=O)(O)O)c(-c2cc(C(F)(F)F)cc(C(F)(F)F)c2)c1O [Phosphate-361, ((6-hydroxy-5-(1-methyl-3-(trifluoromethyl)-1H-pyrazol-5-yl)-3’,5’-bis(trifluoromethyl)-[1,1’-biphenyl]-2-yl)oxy)methyl dihydrogen phosphate] here?
A: competed

B1: HEX E-box oligo (dsDNA)
DNA 1: CACCCGGTCACGTGGCCTACAC
DNA 2: GTGTAGGCCACGTGACCGGGTG
Q: Does B1 bind (MAX(S))?
A: no binding
